One block for each compound: values may come before it. The source made the active and inactive calls. The calls are words filed in the database; no cut-off is given here.
Assays:
[1] = target: T1, Estrogen receptor (Mus musculus) (UniProt O08537+P19785); assay: Binding affinity for murine Estrogen receptor; format: protein assay
[2] = target: T1, Estrogen receptor (Mus musculus); assay: In vitro inhibition of murine Estrogen receptor; format: protein assay; set-up: concentration or dose not given beside the values; conditions: concentration not given here
Rattus norvegicus [3] = assay: Inhibition of the DMBA-induced mammary carcinoma in 10 rats at 20 mg/kg dose; format: functional
Procedure, shortened: (§1)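 Established DMBA-induced mammary carcinoma, Sprague-Dawley rats; compound in arachis oil sc three times weekly (Mon, Wed, Fri). Starting tumor area above 140 mm² per animal; percent increase of tumor area after 28 days of therapy, mean values; significance by Wilcoxon-Mann-Whitney U test.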

Rattus norvegicus [4] = organism: Rattus norvegicus; assay: Dehydrogenase activity in regressing DMBA-induced mammary tumor in rats; format: functional
Procedure, shortened: (§2)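 DMBA-induced rat mammary tumors, growing versus regressing, assayed for glucose-6-phosphate plus 6-phosphogluconate dehydrogenase and p-nitrophenylphosphatase activities (μM/mL); mean ± SD, growing vs regressing compared by Student's t test.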

Rattus norvegicus [5] = organism: Rattus norvegicus; assay: p-Nitrophenylphosphatase activity in proliferating DMBA-induced mammary tumor in rats; format: functional; procedure, shortened: as §2
Rattus norvegicus [6] = organism: Rattus norvegicus; assay: p-Nitrophenylphosphatase activity in regressing DMBA-induced mammary tumor in rats; not significant; format: functional; procedure, shortened: as §2
Rattus norvegicus [7] = organism: Rattus norvegicus; assay: Dehydrogenase activity in proliferating DMBA-induced mammary tumor in rats; format: functional; procedure, shortened: as §2
MCF7 [8] = assay: Incorporation of [3H]thymidine into estrogen-responsive MCF-7 human breast tumor cells at 10e-5 M; format: functional
Procedure, shortened: (§3)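 MCF-7 cells plated in medium with 10% FCS, switched next day to 5% dextran-charcoal-stripped calf serum, medium renewed every 72 h. At ~60% confluence compounds added in ethanol (0.1% final), 60 h incubation; 1 μCi [3H]thymidine per well for last 2 h. Acid (10% Cl3AcOH)-precipitable counts from sonicate, dpm/dish, mean of six dishes ± SD.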

MCF7 [9] = assay: Incorporation of [3H]thymidine into estrogen-responsive MCF-7 human breast tumor cells at 10e-5 M; dpm/dish; format: functional; procedure, shortened: as §3
MCF7 [10] = assay: Incorporation of [3H]thymidine into estrogen-responsive MCF-7 human breast tumor cells at 10e-8 M with hexestrol; format: functional; procedure, shortened: as §3
MCF7 [11] = assay: Incorporation of [3H]thymidine into estrogen-responsive MCF-7 human breast tumor cells at 10e-8 M with hexestrol; dpm/dish; format: functional; procedure, shortened: as §3
[12] = target: T1, Estrogen receptor (Mus musculus); assay: (§4) Binding affinity for murine Estrogen receptor; No affinity; format: protein assay
[13] = target: T1, Estrogen receptor (Mus musculus); assay: as §4; format: protein assay; remark: listed apart in the source
MCF7 [14] = assay: Incorporation of [3H]thymidine into estrogen-responsive MCF-7 human breast tumor cells at 10e-8 M concentration with hexestrol; dpm/dish; format: functional; procedure, shortened: as §3
Rattus norvegicus [15] = assay: Inhibition of the DMBA-induced mammary carcinoma in 11 rats at 25 mg/kg dose; not significant; format: functional; procedure, shortened: as §1
Rattus norvegicus [16] = assay: Inhibition of the DMBA-induced mammary carcinoma in 8 rats at 15 mg/kg dose; not significant; format: functional; procedure, shortened: as §1

T1 sequence (O08537 whole entry, looked up): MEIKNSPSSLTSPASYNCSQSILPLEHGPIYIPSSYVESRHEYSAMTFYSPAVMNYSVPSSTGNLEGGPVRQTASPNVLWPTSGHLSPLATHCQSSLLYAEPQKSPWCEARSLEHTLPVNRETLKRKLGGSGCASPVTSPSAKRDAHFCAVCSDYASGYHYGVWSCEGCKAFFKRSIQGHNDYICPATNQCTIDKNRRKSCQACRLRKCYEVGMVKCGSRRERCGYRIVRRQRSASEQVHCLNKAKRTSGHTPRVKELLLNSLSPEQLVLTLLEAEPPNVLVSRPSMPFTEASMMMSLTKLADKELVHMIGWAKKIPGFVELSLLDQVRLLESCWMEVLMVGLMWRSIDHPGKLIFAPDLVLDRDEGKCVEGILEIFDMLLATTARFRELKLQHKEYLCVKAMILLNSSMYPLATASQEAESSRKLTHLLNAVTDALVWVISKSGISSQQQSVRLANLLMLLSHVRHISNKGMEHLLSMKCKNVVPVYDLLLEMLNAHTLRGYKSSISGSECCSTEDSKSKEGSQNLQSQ
T1 sequence (P19785 whole entry, looked up): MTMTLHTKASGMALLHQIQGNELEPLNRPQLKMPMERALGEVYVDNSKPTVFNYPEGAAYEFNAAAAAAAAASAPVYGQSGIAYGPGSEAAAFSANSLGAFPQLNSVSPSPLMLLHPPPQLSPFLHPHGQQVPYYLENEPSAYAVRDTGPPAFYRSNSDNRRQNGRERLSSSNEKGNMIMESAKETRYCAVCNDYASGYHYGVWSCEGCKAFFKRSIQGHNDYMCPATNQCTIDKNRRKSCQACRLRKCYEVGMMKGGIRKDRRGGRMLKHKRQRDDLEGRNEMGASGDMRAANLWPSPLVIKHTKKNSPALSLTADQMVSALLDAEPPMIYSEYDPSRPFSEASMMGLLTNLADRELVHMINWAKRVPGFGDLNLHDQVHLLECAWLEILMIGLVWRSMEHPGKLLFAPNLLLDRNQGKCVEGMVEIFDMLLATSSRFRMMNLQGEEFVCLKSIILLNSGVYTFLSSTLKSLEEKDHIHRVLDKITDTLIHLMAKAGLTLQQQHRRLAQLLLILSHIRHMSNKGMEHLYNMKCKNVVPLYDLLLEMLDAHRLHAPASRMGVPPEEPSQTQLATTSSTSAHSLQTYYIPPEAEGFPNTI

SMILES: CCNC(c1ccc(O)cc1)C(NCC)c1ccc(O)cc1 (stereo not given)
- Ka [1]: < 10000 M⁻¹

- inhibition [2]: 75%
SMILES: CCCCN1CN(CCCC)C(c2ccc(O)cc2)C1c1ccc(O)cc1 (stereo in doubt; 7c)

SMILES: CCCCNC(c1ccc(O)cc1)C(NCCCC)c1ccc(O)cc1.Cl.Cl (single isomer, unassigned; (+))
- Increase (Rattus norvegicus [3]): 112%
- Activity (Rattus norvegicus [4]): 101.8 uM ml-1
- Activity (Rattus norvegicus [5]): 39.4 uM ml-1
- Activity (Rattus norvegicus [6]): 48.4 uM ml-1
- Activity (Rattus norvegicus [7]): 191.7 uM ml-1

SMILES: CCCCNC(c1ccc(O)cc1)C(NCCCC)c1ccc(O)cc1.Cl.Cl (racemic)
- Activity (MCF7 [8]): 79%
- Activity (MCF7 [9]): 10833
- Activity (MCF7 [10]): 101%
- Activity (MCF7 [11]): 13942

SMILES: CNC(c1ccc(OC)cc1)C(NC)c1ccc(OC)cc1 (stereo not given)
- Ka [12]: inactive

SMILES: CCNC(c1ccc(OC)cc1)C(NCC)c1ccc(OC)cc1 (stereo not given)
- Ka [13]: inactive

- inhibition [2]: 75%
SMILES: CCCCN1C(=S)N(CCCC)C(c2ccc(O)cc2)C1c1ccc(O)cc1 (racemic)

SMILES: CCCCNC(c1ccc(O)cc1)C(NCCCC)c1ccc(O)cc1.Cl.Cl (single isomer, unassigned; (-))
- Increase (Rattus norvegicus [3]): 115%
- Activity (Rattus norvegicus [4]): 121.3 uM ml-1
- Activity (Rattus norvegicus [5]): 42.8 uM ml-1
- Activity (Rattus norvegicus [6]): 44.9 uM ml-1
- Activity (Rattus norvegicus [7]): 183.3 uM ml-1

- Ka [13]: inactive
SMILES: CCCNC(c1ccc(OC)cc1)C(NCCC)c1ccc(OC)cc1 (stereo not given)

- inhibition [2]: 0%
SMILES: CCCCN1CN(CCCC)C(c2ccc(O)cc2)C1c1ccc(O)cc1 (stereo in doubt; 7d)

- Ka [13]: inactive
SMILES: CCCCNC(c1cccc(OC)c1)C(NCCCC)c1cccc(OC)c1 (stereo not given)

SMILES: CC/C(=C(\c1ccccc1)c1ccc(OCCN(C)C)cc1)c1ccccc1 [TAMOXIFEN]
- Activity (MCF7 [10]): 82%
- Activity (MCF7 [14]): 11225

- Ka [1]: 320000 M⁻¹
SMILES: CCCCCCNC(c1ccc(O)cc1)C(NCCCCCC)c1ccc(O)cc1.Cl.Cl (stereo not given)
- Increase (Rattus norvegicus [15]): 132%

SMILES: CCCCNC(c1ccc(O)cc1)C(NCCCC)c1ccc(O)cc1.Cl.Cl (stereo not given)
- Increase (Rattus norvegicus [16]): 475%

- inhibition [2]: 48%
SMILES: CCCCN1C(c2ccc(O)cc2)C(c2ccc(O)cc2)N(CCCC)C1c1ccc(O)cc1 (racemic)

- Ka [1]: 3.6e+06 M⁻¹
SMILES: CCCCNC(c1ccc(O)cc1)C(NCCCC)c1ccc(O)cc1 (racemic)

SMILES: CC[C@H](c1ccc(O)cc1)[C@@H](CC)c1ccc(O)cc1 [HEXESTROL]
- Activity (MCF7 [10]): 120%
- Activity (MCF7 [14]): 16485

- Ka [12]: inactive
SMILES: CCCCNC(c1ccccc1OC)C(NCCCC)c1ccccc1OC (stereo not given)

- inhibition [2]: 39%
SMILES: CCCCN1C(c2ccc(O)cc2)C(c2ccc(O)cc2)N(CCCC)C1c1ccccc1 (racemic)

- Ka [13]: inactive
SMILES: COc1ccc(C(NC(C)C)C(NC(C)C)c2ccc(OC)cc2)cc1 (stereo not given)

- Ka [1]: < 10000 M⁻¹
SMILES: CCCCNC(c1cccc(O)c1)C(NCCCC)c1cccc(O)c1 (stereo not given)

- inhibition [2]: 70%
SMILES: CCCCN1CN(CCCC)C(c2ccc(O)cc2)C1c1ccc(O)cc1 (racemic) [listing 1 of 2 here]

- Ka [1]: 140000 M⁻¹
SMILES: CC(C)NC(c1ccc(O)cc1)C(NC(C)C)c1ccc(O)cc1 (stereo not given)

- Ka [12]: 700000 M⁻¹
SMILES: CCCCNC(c1ccc(O)cc1)C(NCCCC)c1ccc(O)cc1 (single isomer, unassigned; (-))

SMILES: CCCCN1CN(CCCC)C(c2ccc(O)cc2)C1c1ccc(O)cc1 (racemic) [listing 2 of 2 here]
- Increase (Rattus norvegicus [16]): 105%

- Ka [1]: 2.2e+06 M⁻¹
SMILES: CCCCCNC(c1ccc(O)cc1)C(NCCCCC)c1ccc(O)cc1 (stereo not given)

SMILES: CNC(c1ccc(O)cc1)C(NC)c1ccc(O)cc1 (stereo not given)
- Ka [12]: inactive

- Ka [13]: inactive
- Ka [12]: inactive
SMILES: CCCCNC(c1ccc(OC)cc1)C(NCCCC)c1ccc(OC)cc1 (stereo not given)

- Ka [12]: inactive
SMILES: CCCCCNC(c1ccc(OC)cc1)C(NCCCCC)c1ccc(OC)cc1 (stereo not given)

- Ka [1]: 1.1e+06 M⁻¹
SMILES: CCCNC(c1ccc(O)cc1)C(NCCC)c1ccc(O)cc1 (stereo not given)

- Ka [13]: inactive
SMILES: CCCCCCNC(c1ccc(OC)cc1)C(NCCCCCC)c1ccc(OC)cc1 (stereo not given)

- inhibition [2]: 3%
SMILES: CCCCN1CN(CCCC)C(c2ccc(O)cc2)C1c1ccc(O)cc1 (single isomer, unassigned; (+))

- Ka [1]: inactive
SMILES: CCCCNC(c1ccccc1O)C(NCCCC)c1ccccc1O (stereo not given)

- Ka [12]: 2.1e+07 M⁻¹
SMILES: CCCCNC(c1ccc(O)cc1)C(NCCCC)c1ccc(O)cc1 (single isomer, unassigned; (+))

- inhibition [2]: 66%
SMILES: CCCN1CN(CCC)C(c2ccc(O)cc2)C1c1ccc(O)cc1 (racemic)

— ChEMBL document CHEMBL1122147, “N,N'-Dialkyl-1,2-bis(hydroxyphenyl)ethylenediamines and N,N-dialkyl-4,5-bis(4-hydroxyphenyl)imidazolidines: syntheses and evaluation of their mammary tumor inhibiting activity” (1982)
